Experimental data as given in ChEMBL document CHEMBL3120154, “2-[N-Alkyl(R-phenyl)-aminomethyl]-3-phenyl-7-trifluoromethylquinoxalines as anticancer agents inhibitors of folate enzymes” (Eur J Med Chem, 2014).

How the values were obtained:
Format in all cases: functional
Malme-3M = assay: Cytotoxicity against human MALME-3M cells at 10^-6 M after 48 hrs by SRB assay; conditions: read-out: GI
HCC 2998 [1] = assay: Cytotoxicity against human HCC2998 cells at 10^-7 M after 48 hrs by SRB assay; conditions: HCC 2998, 48 h, read-out: GI
KM12 = assay: Cytotoxicity against human KM12 cells at 10^-8 M after 48 hrs by SRB assay; conditions: KM12, 48 h, read-out: GI
SF-295 = assay: Cytotoxicity against human SF295 cells at 10^-8 M after 48 hrs by SRB assay; conditions: SF-295, 48 h, read-out: GI
786-0 = assay: Cytotoxicity against human 786-0 cells at 10^-7 M after 48 hrs by SRB assay; conditions: 786-0, 48 h, read-out: GI
SR [2] = assay: Cytotoxicity against human SR cells at 10^-5 M after 48 hrs by SRB assay; conditions: read-out: GI
OVCAR-8 [3] = assay: Cytotoxicity against human OVCAR8 cells after 48 hrs by SRB assay; conditions: OVCAR-8, 48 h
A549 [4] = assay: Cytotoxicity against human A549 cells at 10^-7 M after 48 hrs by SRB assay; conditions: A549, 48 h, read-out: GI
RPMI-8226 = assay: Cytotoxicity against human RPMI8226 cells at 10^-7 M after 48 hrs by SRB assay; conditions: RPMI-8226, 48 h, read-out: GI
HCT-15 = assay: Cytotoxicity against human HCT15 cells at 10^-8 M after 48 hrs by SRB assay; conditions: HCT-15, 48 h, read-out: GI
HOP-62 = assay: Cytotoxicity against human HOP62 cells at 10^-7 M after 48 hrs by SRB assay; conditions: HOP-62, 48 h, read-out: GI
SW-620 = assay: Cytotoxicity against human SW620 cells at 10^-8 M after 48 hrs by SRB assay; conditions: SW-620, 48 h, read-out: GI
SK-OV-3 = assay: Cytotoxicity against human SKOV3 cells at 10^-8 M after 48 hrs by SRB assay; conditions: SK-OV-3, 48 h, read-out: GI
HT-29 = assay: Cytotoxicity against human HT-29 cells at 10^-8 M after 48 hrs by SRB assay; conditions: HT-29, 48 h, read-out: GI
SK-MEL-28 = assay: Cytotoxicity against human SK-MEL-28 cells at 10^-7 M after 48 hrs by SRB assay; conditions: SK-MEL-28, 48 h, read-out: GI
COLO 205 [5] = assay: Cytotoxicity against human COLO205 cells at 10^-7 M after 48 hrs by SRB assay; conditions: COLO 205, 48 h, read-out: GI
IGROV-1 = assay: Cytotoxicity against human IGROV1 cells at 10^-7 M after 48 hrs by SRB assay; conditions: IGROV-1, 48 h, read-out: GI
OVCAR-3 [6] = assay: Cytotoxicity against human OVCAR3 cells at 10^-7 M after 48 hrs by SRB assay; conditions: OVCAR-3, 48 h, read-out: GI
NCI-H522 = assay: Cytotoxicity against human NCI-H522 cells at 10^-7 M after 48 hrs by SRB assay; conditions: NCI-H522, 48 h, read-out: GI
OVCAR-8 [7] = assay: Cytotoxicity against human OVCAR8 cells at 10^-8 M after 48 hrs by SRB assay; conditions: OVCAR-8, 48 h, read-out: GI
COLO 205 [8] = assay: Cytotoxicity against human COLO205 cells at 10^-8 M after 48 hrs by SRB assay; conditions: COLO 205, 48 h, read-out: GI
A549 [9] = assay: Cytotoxicity against human A549 cells after 48 hrs by SRB assay; conditions: A549, 48 h
K562 [10] = assay: Cytotoxicity against human K562 cells at 10^-8 M after 48 hrs by SRB assay; conditions: K562, 48 h, read-out: GI
K562 [11] = assay: Cytotoxicity against human K562 cells at 10^-5 M after 48 hrs by SRB assay; conditions: K562, 48 h, read-out: GI
[12] = Cytotoxicity against human UO31 cells at 10^-7 M after 48 hrs by SRB assay; conditions: UO-31, 48 h, read-out: GI
OVCAR-3 [13] = assay: Cytotoxicity against human OVCAR3 cells at 10^-8 M after 48 hrs by SRB assay; conditions: OVCAR-3, 48 h, read-out: GI
[14] = Cytotoxicity against human EKVX cells at 10^-8 M after 48 hrs by SRB assay; conditions: read-out: GI
HL-60(TB) = assay: Cytotoxicity against human HL-60(TB) cells at 10^-8 M after 48 hrs by SRB assay; conditions: HL-60, 48 h, read-out: GI
Method in brief: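 NCI 60-human-tumour-cell-line screen run over a 5-log dose range (100, 10, 1, 0.1 and 0.01 µM). Cells were exposed to drug for 48 h. Growth was estimated by sulforhodamine B protein staining. Values are percent growth inhibition at each concentration, relative to untreated control cells.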

A549 [15] = assay: Cytotoxicity against human A549 cells at 10^-8 M after 48 hrs by SRB assay; conditions: A549, 48 h, read-out: GI
[16] = Cytotoxicity against human UO31 cells at 10^-8 M after 48 hrs by SRB assay; conditions: UO-31, 48 h, read-out: GI
SN12C = assay: Cytotoxicity against human SN12C cells at 10^-7 M after 48 hrs by SRB assay; conditions: read-out: GI
HCC 2998 [17] = assay: Cytotoxicity against human HCC2998 cells at 10^-5 M after 48 hrs by SRB assay; conditions: HCC 2998, 48 h, read-out: GI
HCC 2998 [18] = assay: Cytotoxicity against human HCC2998 cells at 10^-8 M after 48 hrs by SRB assay; conditions: HCC 2998, 48 h, read-out: GI
SK-MEL-2 = assay: Cytotoxicity against human SK-MEL-2 cells at 10^-8 M after 48 hrs by SRB assay; conditions: SK-MEL-2, 48 h, read-out: GI
UACC-62 = assay: Cytotoxicity against human UACC62 cells at 10^-7 M after 48 hrs by SRB assay; conditions: UACC-62, 48 h, read-out: GI
SF-539 = assay: Cytotoxicity against human SF539 cells at 10^-7 M after 48 hrs by SRB assay; conditions: SF-539, 48 h, read-out: GI
BT-549 = assay: Cytotoxicity against human BT549 cells at 10^-7 M after 48 hrs by SRB assay; conditions: BT-549, 48 h, read-out: GI
MDA-MB-231 = assay: Cytotoxicity against human MDA-MB-231 cells at 10^-7 M after 48 hrs by SRB assay; conditions: MDA-MB-231, 48 h, read-out: GI
SF-268 = assay: Cytotoxicity against human SF268 cells at 10^-8 M after 48 hrs by SRB assay; conditions: SF-268, 48 h, read-out: GI
SR [19] = assay: Cytotoxicity against human SR cells at 10^-4 M after 48 hrs by SRB assay; conditions: read-out: GI

## C#CCN(Cc1nc2cc(C(F)(F)F)ccc2nc1-c1ccccc1)c1ccc(C)cc1
Malme-3M
  inhibition of growth at 1 µM: < 40%

## CCN(Cc1nc2cc(C(F)(F)F)ccc2nc1-c1ccccc1)c1ccc(OC)c(OC)c1
HCC 2998 [1]
  inhibition of growth at 0.1 µM: < 40%
KM12
  inhibition of growth at 0.01 µM: < 40%
SF-295
  inhibition of growth at 0.01 µM: < 40%
786-0
  inhibition of growth at 0.1 µM: < 40%
SR [2]
  inhibition of growth at 10 µM: 56%
OVCAR-8 [3]
  GI50: 1510 nM
A549 [4]
  inhibition of growth at 0.1 µM: 42%
RPMI-8226
  inhibition of growth at 0.1 µM: < 40%
HCT-15
  inhibition of growth at 0.01 µM: < 40%
HOP-62
  inhibition of growth at 0.1 µM: < 40%
SW-620
  inhibition of growth at 0.01 µM: < 40%
SK-OV-3
  inhibition of growth at 0.01 µM: < 40%
HT-29
  inhibition of growth at 0.01 µM: < 40%
SK-MEL-28
  inhibition of growth at 0.1 µM: < 40%
COLO 205 [5]
  inhibition of growth at 0.1 µM: < 40%
IGROV-1
  inhibition of growth at 0.1 µM: < 40%
OVCAR-3 [6]
  inhibition of growth at 0.1 µM: < 40%
NCI-H522
  inhibition of growth at 0.1 µM: < 40%
OVCAR-8 [7]
  inhibition of growth at 0.01 µM: 11%
COLO 205 [8]
  inhibition of growth at 0.01 µM: < 40%
A549 [9]
  GI50: 372 nM
K562 [10]
  inhibition of growth at 0.01 µM: < 40%
K562 [11]
  inhibition of growth at 10 µM: 62%
[12]
  inhibition of growth at 0.1 µM: < 40%
OVCAR-3 [13]
  inhibition of growth at 0.01 µM: < 40%
[14]
  inhibition of growth at 0.01 µM: < 40%
HL-60(TB)
  inhibition of growth at 0.01 µM: < 40%
A549 [15]
  inhibition of growth at 0.01 µM: 19%
[16]
  inhibition of growth at 0.01 µM: < 40%
SN12C
  inhibition of growth at 0.1 µM: < 40%
HCC 2998 [17]
  inhibition of growth at 10 µM: 15%
HCC 2998 [18]
  inhibition of growth at 0.01 µM: < 40%
SK-MEL-2
  inhibition of growth at 0.01 µM: < 40%
UACC-62
  inhibition of growth at 0.1 µM: < 40%
SF-539
  inhibition of growth at 0.1 µM: < 40%
BT-549
  inhibition of growth at 0.1 µM: < 40%
MDA-MB-231
  inhibition of growth at 0.1 µM: < 40%
SF-268
  inhibition of growth at 0.01 µM: < 40%
SR [19]
  inhibition of growth at 100 µM: 145%
